The values below come from ChEMBL document CHEMBL4138082 (Eur J Med Chem, 2017).

The subject of one data set is PC-3. Put plainly: Antiproliferative activity against human PC3 cells after 72 hrs by MTT assay. It is filed as functional, cell-based. Conditions: PC-3, 72 h. The essentials:
(§1)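 MTT assay. Cells were seeded and grown 24 h at 37 °C in 5% CO2, then exposed to compound or left untreated for 72 h. MTT (5 mg/mL stock) was added for 4 h and the formazan dissolved in DMSO. OD was read at 570 nm. IC50 is the concentration giving 50% growth inhibition, reported as mean ± SD of three independent experiments. Vehicle reference was 0.1% DMSO.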

In a further data set the test system is HT-29. Put plainly: Antiproliferative activity against human HT-29 cells after 72 hrs by MTT assay. The data set is classed as functional, cell-based. Conditions: HT-29, 72 h. The essentials: as §1
A further data set relates to HepG2. As to the kind of experiment: Antiproliferative activity against human HepG2 cells after 72 hrs by MTT assay. It is filed as functional, cell-based. As to conditions: HepG2, 72 h. The essentials: as §1
On the technique in general: Tetrazolium assays rely on reduction of a dye to a coloured formazan, in cell work by metabolically active cells.

In the next data set the test system is L02. As to the kind of experiment: Cytotoxicity against human L02 cells assessed as reduction in cell viability after 72 hrs by MTT assay. It is filed as cell-based. As to conditions: L02, 72 h. The essentials:
as §1

The nature of data set [1]: Selectivity index, ratio of IC50 for human L02 cells to IC50 for human HepG2 cells. Conditions: L02 cells and HepG2 cells, read-out: Ratio IC50. The data set is classed as toxicity. The essentials: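 MTT assay: cells grown 24 h at 37 °C, 5% CO2, then exposed 72 h; MTT (5 mg/mL) added for 4 h, formazan dissolved in DMSO, OD read at 570 nm. Vehicle 0.1% DMSO. Three independent experiments.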

Turning to `C[C@H]1CCC/C=C/[C@@H]2C[C@H](O)C[C@H]2[C@H](OC(=O)CCC(=O)OCCOc2no[n+]([O-])c2S(=O)(=O)c2ccccc2)/C=C/C(=O)O1`, the 50% inhibitory concentration (IC50) with PC-3 turned out to be 0.12 µM; with HT-29, 0.23 µM; with HepG2, 0.51 µM; in the data set with L02, 5 µM. Besides, in data set [1], the selectivity ratio amounted to 10.

On to `O=C(O)CCCC(=O)OCCCOc1no[n+]([O-])c1S(=O)(=O)c1ccccc1`, for which the IC50 in the data set with PC-3 was 3.3 µM; in the data set on HT-29, above 10 µM; in the data set on HepG2 it was above 10 µM; with L02, 35 µM.

For the compound `C[C@H]1CCC/C=C/[C@@H]2C[C@H](OC(=O)CCC(=O)OCCCOc3no[n+]([O-])c3S(=O)(=O)c3ccccc3)C[C@H]2[C@H](OC(=O)CCC(=O)OCCCOc2no[n+]([O-])c2S(=O)(=O)c2ccccc2)/C=C/C(=O)O1`, the IC50 amounted to 0.12 µM with PC-3, 1.2 µM with HT-29, 0.84 µM in the data set with HepG2 and 7.2 µM in the data set with L02. The selectivity ratio in data set [1] is 9.

For `O=C(O)c1ccccc1C(=O)OCCCOc1no[n+]([O-])c1S(=O)(=O)c1ccccc1`, the IC50 is 4.9 µM with PC-3, above 10 µM in the data set on HT-29, above 10 µM with HepG2 and 40 µM in the data set on L02.

Consider `C[C@H]1CCC/C=C/[C@@H]2C[C@H](OC(=O)CCC(=O)OCCCOc3no[n+]([O-])c3S(=O)(=O)c3ccccc3)C[C@H]2[C@H](O)/C=C/C(=O)O1`, for which the IC50 amounted to 0.73 µM with PC-3, 0.91 µM with HT-29, 1.3 µM with HepG2 and 7.8 µM in the data set on L02. For the same compound, the selectivity ratio in data set [1] came to 6.

`C[C@H]1CCC/C=C/[C@@H]2C[C@H](OC(=O)c3ccccc3C(=O)OCCCOc3no[n+]([O-])c3S(=O)(=O)c3ccccc3)C[C@H]2[C@H](O)/C=C/C(=O)O1`: the IC50 in the data set with PC-3 turned out to be 0.095 µM; in the data set on HT-29, 0.3 µM; in the data set on HepG2 it was 0.62 µM; in the data set with L02 it was 5.4 µM. Further, the selectivity ratio in data set [1] came out at 9.

For the compound `O=C(O)CCCC(=O)OCCOc1no[n+]([O-])c1S(=O)(=O)c1ccccc1`, the IC50 with PC-3 is 5.1 µM; with HT-29, above 10 µM; in the data set with HepG2 it was 4 µM; in the data set with L02 it was 32 µM. Also, in data set [1], the selectivity ratio was found to be 8.

Turning to `C[C@H]1CCC/C=C/[C@@H]2C[C@H](O)C[C@H]2[C@H](OC(=O)c2ccccc2C(=O)OCCOc2no[n+]([O-])c2S(=O)(=O)c2ccccc2)/C=C/C(=O)O1`, the IC50 was 0.11 µM in the data set with PC-3, 0.4 µM with HT-29, 0.82 µM with HepG2 and 5.7 µM in the data set with L02. In data set [1], the selectivity ratio came out at 7.

As for `C[C@H]1CCC/C=C/[C@@H]2C[C@H](O)C[C@H]2[C@H](OC(=O)CCCC(=O)OCCCOc2no[n+]([O-])c2S(=O)(=O)c2ccccc2)/C=C/C(=O)O1`, the IC50 came to 0.095 µM with PC-3, 5.7 µM in the data set with HT-29, 1.8 µM in the data set with HepG2 and 6.7 µM in the data set on L02. Further, the selectivity ratio in data set [1] was determined as 4.

On to `O=c1[nH]cc(F)c(=O)[nH]1` [FLUOROURACIL], for which the IC50 in the data set on HT-29 was determined as 4.9 µM.

As to `O=C(O)CCC(=O)OCCOc1no[n+]([O-])c1S(=O)(=O)c1ccccc1`, the IC50 is 3.8 µM in the data set on PC-3, above 10 µM in the data set on HT-29, above 10 µM in the data set with HepG2 and 36 µM with L02.

Turning to `O=C(O)c1ccccc1C(=O)OCCOc1no[n+]([O-])c1S(=O)(=O)c1ccccc1`, the IC50 in the data set with PC-3 is 9.9 µM; in the data set on HT-29, above 10 µM; in the data set on HepG2, above 10 µM; with L02 it was 37 µM.

With `C[C@H]1CCC/C=C/[C@@H]2C[C@H](O)C[C@H]2[C@H](O)/C=C/C(=O)O1` [BREFELDIN A], the IC50 in the data set with PC-3 was 0.068 µM; in the data set with HT-29 it was 0.16 µM; in the data set with HepG2, 0.35 µM; in the data set on L02 it was below 0.0004 µM.

Broadly, the IC50 is the point on the concentration scale where inhibition reaches its midpoint.
